According to publication PMC4002123 (Journal of Medicinal Chemistry, 2014):
“Also recorded” adds a separate entry of the source.

Columns and labels:
MDA-MB-231 cells [1] = test: Antiproliferative assay; type: cell-based, human; conditions: read-out: growth inhibition IC50, MDA-MB-231; MDA-MB-231, 72 h
Method in brief: (§1)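 Seeded at 5 × 10^3 cells/well and grown 24 h. Medium then replaced with fresh medium holding test compound at a range of concentrations; DMSO below 0.25%. Incubated at 37 °C for 72 h. Resazurin added for 2 h, then fluorescence read at ex 560 / em 590 nm.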

A549 cells = test: Antiproliferative assay; type: cell-based, human; conditions: read-out: growth inhibition IC50, A549; A549, 72 h
Method in brief: as §1

HeLa cells [2] = test: Antiproliferative assay; type: cell-based, human; conditions: read-out: growth inhibition IC50, HeLa, 72 h
Method in brief: as §1

[3] = Mouse plasma concentrations after single oral dose; type: in vivo; conditions: mice, single oral dose 5 mg/kg
Method in brief: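 Female C57BL/6 mice dosed once by oral gavage at 5 mg/kg, test compound dissolved in ethanol and given in PBS. Blood drawn from orbital sinus at 1, 3, 6 and 24 h after dosing. Each group of mice sampled only once.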

bovine brain tubulin = test: Tubulin polymerization assay in vitro; type: biochemical; conditions: compared to vehicle
HeLa cells [4] = test: Immunofluorescence of interphase microtubules, HeLa; type: cell-based, human; conditions: 1 μM, 24 h
Method in brief: (§2)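 Cells grown on chamber slides and exposed to DMSO vehicle or test compound, then fixed in 3.7% formaldehyde and permeabilised for 4 min with 0.1% Triton X-100 in PBS. Blocked 1 h in PBS/1% BSA with calf serum. Stained with mouse anti-β-tubulin (1:200), then Alexa 488 goat anti-mouse (1:200) for 2 h at room temperature. Imaged by fluorescence microscopy.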

[5] = test system: chick embryo chorioallantoic membrane; test: Chick embryo chorioallantoic membrane; type: in vivo; conditions: collagen plug with bFGF + VEGF (BV), scored 4 days after treatment
Method in brief: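 Fertilized chick eggs incubated 3 days at 37.5 °C, then shell-free in covered weighboats for 10 more days. Collagen onplants (2.1 mg/mL rat tail collagen, 10 ng/plug bFGF, 30 ng/plug VEGF) with or without test compound placed on CAM over nylon mesh; four per egg, at least three eggs. After 4 days, plugs on surviving embryos imaged and scored blind 0–3; means ± SEM.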

MDA-MB-231 cells [6] = test: Immunofluorescence of interphase microtubules, MDA-MB-231; type: cell-based, human; conditions: 1 μM, 24 h
Method in brief: as §2

[7] = test system: colchicine binding site of tubulin; test: Competitive LC-MS/MS binding assay, colchicine binding site; conditions: colchicine 1.2 μM, tubulin 1.3 mg/mL, 37 °C, 1 h; highest value reached

Compound	IC50 (MDA-MB-231 cells [1]) [nM]	IC50 (A549 cells) [nM]	IC50 (HeLa cells [2]) [nM]	peak plasma concentration [3]	inhibition of tubulin polymerization (bovine brain tubulin; compound at 1 μM)	inhibition of tubulin polymerization (bovine brain tubulin; compound at 10 μM)	effect on interphase microtubule network (HeLa cells [4])	inhibition of new vessel growth (angiogenesis score, scale 0-3) [5]	effect on interphase microtubule network (MDA-MB-231 cells [6])	plasma concentration at 6 h [3]	plasma concentration at 24 h [3]	relative binding capacity, % of colchicine binding [7] [%]
2-(2,4-Dimethoxyphenyl)-6-(2,5-dimethoxyphenyl)pyridine [4m]	34 ± 4	330 ± 10	34 ± 2									
5-Bromo-2-(3,4,5-trimethoxyphenyl)pyridine [2e]	12050 ± 20	> 25000	14000 ± 300									
COc1ccc(-c2cccc(-c3ccc(OC)cc3OC)n2)cc1 [4h, 2-(2,4-Dimethoxyphenyl)-6-(4-methoxyphenyl)pyridine]				lower peak concentrations than CA-4	failed to inhibit tubulin polymerization	remained ineffective against tubulin polymerization	dramatic reduction of the interphase microtubule network	inhibition of new vessel growth	dramatic reduction of the interphase microtubule network			
COc1ccc(-c2cccc(-c3ccc(OC)c(O)c3)n2)c(OC)c1 [4s, 5-(6-(2,4-Dimethoxyphenyl)pyridine-2-yl)-2-methoxyphenol]					failed to inhibit tubulin polymerization			inhibition of new vessel growth; also recorded: scored significantly lower than the positive control (BV)		dropping rapidly	below detection limit	
2-Methoxy-5-(6-(3,4,5-trimethoxyphenyl)pyridine-2-yl)phenol [4t]	69 ± 2.8	2640 ± 380	4.7 ± 0.9	lower peak concentrations than CA-4	failed to inhibit tubulin polymerization	32%		inhibition of new vessel growth; also recorded: scored significantly lower than the positive control (BV)				
5-Bromo-2-(2,4-dimethoxyphenyl)pyridine [2f]	> 100000	> 100000	> 25000									
COc1ccc(/C=C\c2cc(OC)c(OC)c(OC)c2)cc1O [CA-4, Combretastatin-A4, reference compound]						nearly completely blocked tubulin polymerization	very similar loss of the microtubule network	inhibition of new vessel growth	very similar loss of the microtubule network	no longer detectable	no longer detectable	78
